In ChEMBL document CHEMBL3612027, “Substrate-guided optimization of the syringolins yields potent proteasome inhibitors with activity against leukemia cell lines” (Bioorg Med Chem, 2015):

Tests used:
Type in all cases: functional
Malme-3M = assay: Cytotoxicity against human MALME-3M cells assessed as cell growth at 10 uM after 48 hrs relative to control; details: read-out: Activity
Procedure, shortened: (§1)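 Run at the National Cancer Institute as a single-dose screen across its 60-cell-line cancer panel. Compound was tested at 10 micromolar, and growth was expressed as a percentage of negative-control cultures.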

UO-31 = assay: Cytotoxicity against human UO31 cells assessed as cell growth at 10 uM after 48 hrs relative to control; details: UO-31, 48 h, read-out: Activity
Procedure, shortened: (§2)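 Submitted to the National Cancer Institute for a single-dose screen at 10 micromolar against 60 cancer cell lines. Growth is expressed relative to negative-control cultures.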

BT-549 = assay: Cytotoxicity against human BT549 cells assessed as cell growth at 10 uM after 48 hrs relative to control; details: BT-549, 48 h, read-out: Activity; procedure, shortened: as §1
U-251 = assay: Cytotoxicity against human U251 cells assessed as cell growth at 10 uM after 48 hrs relative to control; details: U-251, 48 h, read-out: Activity; procedure, shortened: as §2
SNB-19 = assay: Cytotoxicity against human SNB19 cells assessed as cell growth at 10 uM after 48 hrs relative to control; details: SNB-19, 48 h, read-out: Activity; procedure, shortened: as §2
K562 [1] = assay: Cytotoxicity against human K562 cells assessed as cell growth at 10 uM after 48 hrs relative to control; details: K562, 48 h, read-out: Activity; procedure, shortened: as §1
UACC-62 = assay: Cytotoxicity against human UACC62 cells assessed as cell growth at 10 uM after 48 hrs relative to control; details: UACC-62, 48 h, read-out: Activity; procedure, shortened: as §2
CAKI-1 = assay: Cytotoxicity against human Caki1 cells assessed as cell growth at 10 uM after 48 hrs relative to control; details: CAKI-1, 48 h, read-out: Activity; procedure, shortened: as §1
SN12C = assay: Cytotoxicity against human SN12C cells assessed as cell growth at 10 uM after 48 hrs relative to control; details: read-out: Activity; procedure, shortened: as §2
NCI-H460 = assay: Cytotoxicity against human NCI-H460 cells assessed as cell growth at 10 uM after 48 hrs relative to control; details: NCI-H460, 48 h, read-out: Activity; procedure, shortened: as §1
MCF7 = assay: Cytotoxicity against human MCF7 cells assessed as cell growth at 10 uM after 48 hrs relative to control; details: MCF7, 48 h, read-out: Activity; procedure, shortened: as §1
OVCAR-3 = assay: Cytotoxicity against human OVCAR3 cells assessed as cell growth at 10 uM after 48 hrs relative to control; details: OVCAR-3, 48 h, read-out: Activity; procedure, shortened: as §1
PC-3 = assay: Cytotoxicity against human PC3 cells assessed as cell growth at 10 uM after 48 hrs relative to control; details: PC-3, 48 h, read-out: Activity; procedure, shortened: as §1
OVCAR-5 = assay: Cytotoxicity against human OVCAR5 cells assessed as cell growth at 10 uM after 48 hrs relative to control; details: OVCAR-5, 48 h, read-out: Activity; procedure, shortened: as §1
HL-60(TB) = assay: Cytotoxicity against human HL-60(TB) cells assessed as cell growth at 10 uM after 48 hrs relative to control; details: HL-60, 48 h, read-out: Activity
Procedure, shortened: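 Run at the NCI as a single-dose screen: each compound at 10 micromolar across the 60-cancer-cell-line panel. Growth of each cell line in compound-containing media was expressed relative to negative-control cultures.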

K562 [2] = assay: Cytotoxicity against human K562 cells after 48 hrs; details: K562, 48 h
M14 = assay: Cytotoxicity against human M14 cells assessed as cell growth at 10 uM after 48 hrs relative to control; details: M14, 48 h, read-out: Activity; procedure, shortened: as §1
[3] = Cytotoxicity against human RPMI-8226 cells after 48 hrs; details: RPMI-8226, 48 h
HCT-116 = assay: Cytotoxicity against human HCT116 cells assessed as cell growth at 10 uM after 48 hrs relative to control; details: HCT-116, 48 h, read-out: Activity; procedure, shortened: as §1
SF-295 = assay: Cytotoxicity against human SF295 cells assessed as cell growth at 10 uM after 48 hrs relative to control; details: SF-295, 48 h, read-out: Activity; procedure, shortened: as §1
ACHN = assay: Cytotoxicity against human ACHN cells assessed as cell growth at 10 uM after 48 hrs relative to control; details: read-out: Activity; procedure, shortened: as §1
SK-OV-3 = assay: Cytotoxicity against human SKOV3 cells assessed as cell growth at 10 uM after 48 hrs relative to control; details: SK-OV-3, 48 h, read-out: Activity; procedure, shortened: as §1
HCC 2998 = assay: Cytotoxicity against human HCC2998 cells assessed as cell growth at 10 uM after 48 hrs relative to control; details: HCC 2998, 48 h, read-out: Activity; procedure, shortened: as §1
MDA-MB-231 = assay: Cytotoxicity against human MDA-MB-231 cells assessed as cell growth at 10 uM after 48 hrs relative to control; details: MDA-MB-231, 48 h, read-out: Activity; procedure, shortened: as §1
[4] = Cytotoxicity against human Hs578T cells assessed as cell growth at 10 uM after 48 hrs relative to control; details: Hs-578T, read-out: Activity; procedure, shortened: as §1
MDA-MB-468 = assay: Cytotoxicity against human MDA-MB-468 cells assessed as cell growth at 10 uM after 48 hrs relative to control; details: MDA-MB-468, 48 h, read-out: Activity; procedure, shortened: as §1
TK-10 = assay: Cytotoxicity against human TK10 cells assessed as cell growth at 10 uM after 48 hrs relative to control; details: TK-10, 48 h, read-out: Activity; procedure, shortened: as §2
A549 = assay: Cytotoxicity against human A549 cells assessed as cell growth at 10 uM after 48 hrs relative to control; details: A549, 48 h, read-out: Activity; procedure, shortened: as §1
HCT-15 = assay: Cytotoxicity against human HCT15 cells assessed as cell growth at 10 uM after 48 hrs relative to control; details: HCT-15, 48 h, read-out: Activity; procedure, shortened: as §1
HL-60 = assay: Cytotoxicity against human HL60 cells after 48 hrs; details: HL-60, 48 h
IGROV-1 = assay: Cytotoxicity against human IGROV1 cells assessed as cell growth at 10 uM after 48 hrs relative to control; details: IGROV-1, 48 h, read-out: Activity; procedure, shortened: as §1
SF-539 = assay: Cytotoxicity against human SF539 cells assessed as cell growth at 10 uM after 48 hrs relative to control; details: SF-539, 48 h, read-out: Activity; procedure, shortened: as §1
NCI-H23 = assay: Cytotoxicity against human NCI-H23 cells assessed as cell growth at 10 uM after 48 hrs relative to control; details: NCI-H23, 48 h, read-out: Activity; procedure, shortened: as §1
NCI/ADR-RES = assay: Cytotoxicity against human NCI/ADR-RES cells assessed as cell growth at 10 uM after 48 hrs relative to control; details: read-out: Activity; procedure, shortened: as §1
RPMI-8226 = assay: Cytotoxicity against human RPMI8226 cells assessed as cell growth at 10 uM after 48 hrs relative to control; details: RPMI-8226, 48 h, read-out: Activity; procedure, shortened: as §1
T47D = assay: Cytotoxicity against human T47D cells assessed as cell growth at 10 uM after 48 hrs relative to control; details: read-out: Activity; procedure, shortened: as §2
DU-145 = assay: Cytotoxicity against human DU145 cells assessed as cell growth at 10 uM after 48 hrs relative to control; details: DU-145, 48 h, read-out: Activity; procedure, shortened: as §1

Structure (SMILES)	growth at 10 µM (Malme-3M) [%]	growth at 10 µM (UO-31) [%]	growth at 10 µM (BT-549) [%]	growth at 10 µM (U-251) [%]	growth at 10 µM (SNB-19) [%]	growth at 10 µM (K562 [1]) [%]	growth at 10 µM (UACC-62) [%]	growth at 10 µM (CAKI-1) [%]	growth at 10 µM (SN12C) [%]	growth at 10 µM (NCI-H460) [%]	growth at 10 µM (MCF7) [%]	growth at 10 µM (OVCAR-3) [%]	growth at 10 µM (PC-3) [%]	growth at 10 µM (OVCAR-5) [%]	growth at 10 µM (HL-60(TB)) [%]	GI50 (K562 [2]) [µM]	growth at 10 µM (M14) [%]	GI50 [3] [µM]	growth at 10 µM (HCT-116) [%]	growth at 10 µM (SF-295) [%]	other results
COC(=O)[C@@H](NC(=O)N[C@H](C(=O)N[C@H]1CCCCNC(=O)/C=C/[C@H](C(C)C)NC1=O)C(C)C)C(C)C	29.9	82.2	5.44	8.29	34	40.5	13.3	103	15.8	28.9	42.8	-39.6	62	58.4	27.2	6.12	64.5	3.97	21.2	58.9	growth at 10 µM (ACHN): 96.4%; growth at 10 µM (SK-OV-3): 47.5%; growth at 10 µM (HCC 2998): -0.39%; growth at 10 µM (MDA-MB-231): 24.4%; growth at 10 µM [4]: 4.52%; growth at 10 µM (MDA-MB-468): -0.21%; growth at 10 µM (TK-10): 85.8%; growth at 10 µM (A549): 42.1%; growth at 10 µM (HCT-15): 98.2%; GI50 (HL-60): 5.41 µM; growth at 10 µM (IGROV-1): 33.4%; growth at 10 µM (SF-539): -19.4%; growth at 10 µM (NCI-H23): 34.2%; growth at 10 µM (NCI/ADR-RES): 100%; growth at 10 µM (RPMI-8226): 15.2%; growth at 10 µM (T47D): -31.7%; growth at 10 µM (DU-145): 42%
COC(=O)[C@@H](NC(=O)N[C@@H](Cc1ccccc1)C(=O)N[C@H]1CCCCNC(=O)/C=C/[C@H](Cc2c[nH]c3ccccc23)NC1=O)C(C)C	94	84	26.6	63.9	51.2	82.1	79.3	106	80.1	99.1	40.3	15.7	103	113	55.3	2.94	101	0.343	76.4	99.7	growth at 10 µM (ACHN): 101%; growth at 10 µM (SK-OV-3): 95.4%; growth at 10 µM (HCC 2998): 91.8%; growth at 10 µM (MDA-MB-231): 79.1%; growth at 10 µM [4]: 58.2%; growth at 10 µM (MDA-MB-468): 18%; growth at 10 µM (TK-10): 101%; growth at 10 µM (A549): 95.5%; growth at 10 µM (HCT-15): 110%; GI50 (HL-60): 1.29 µM; growth at 10 µM (IGROV-1): 61.4%; growth at 10 µM (SF-539): 17.5%; growth at 10 µM (NCI-H23): 78.1%; growth at 10 µM (NCI/ADR-RES): 99.1%; growth at 10 µM (RPMI-8226): 21.2%; growth at 10 µM (T47D): 34.4%; growth at 10 µM (DU-145): 95.1%
